Assay results: ChEMBL document CHEMBL1128641, “N-3-substituted pyrimidinones as potent, orally active, AT1 selective angiotensin II receptor antagonists” (J Med Chem, 1995)

Key:
[1] = molecular target: T1, Angiotensin II receptor (AT-1) type-1 (Rattus norvegicus, UniProt P29089+P25095); experiment: Displacement of [3H]angiotensin II from Angiotensin II type 1 receptor in rat adrenal cortical membrane; format: cell membranes
T1 sequence (P29089 whole entry): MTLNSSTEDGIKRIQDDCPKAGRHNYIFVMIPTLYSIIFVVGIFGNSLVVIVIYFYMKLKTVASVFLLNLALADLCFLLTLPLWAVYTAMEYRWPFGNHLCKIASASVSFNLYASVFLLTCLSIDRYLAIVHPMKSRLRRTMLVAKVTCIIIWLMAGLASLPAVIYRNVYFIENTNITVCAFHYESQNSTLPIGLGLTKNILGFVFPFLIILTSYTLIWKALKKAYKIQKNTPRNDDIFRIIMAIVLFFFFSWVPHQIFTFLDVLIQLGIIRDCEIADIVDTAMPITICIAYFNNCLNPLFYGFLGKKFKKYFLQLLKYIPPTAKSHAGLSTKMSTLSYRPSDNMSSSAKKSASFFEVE
T1 sequence (P25095 whole entry): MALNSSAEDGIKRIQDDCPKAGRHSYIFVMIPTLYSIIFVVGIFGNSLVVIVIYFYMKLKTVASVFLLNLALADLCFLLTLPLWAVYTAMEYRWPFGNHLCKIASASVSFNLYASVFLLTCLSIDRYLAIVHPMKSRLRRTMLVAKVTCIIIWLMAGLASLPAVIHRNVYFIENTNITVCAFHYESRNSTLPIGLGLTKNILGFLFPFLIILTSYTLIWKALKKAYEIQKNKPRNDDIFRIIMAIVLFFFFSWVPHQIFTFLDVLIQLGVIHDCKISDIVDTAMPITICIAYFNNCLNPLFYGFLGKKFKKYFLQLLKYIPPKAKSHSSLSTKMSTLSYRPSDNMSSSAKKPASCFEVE

[2] = molecular target: Type-2 angiotensin II receptor (Bos taurus, UniProt G5E6F7); experiment: Binding affinity towards Angiotensin II type 2 receptor in bovine cerebellar cortical membranes; Inactive
[3] = tested on: Rattus norvegicus; experiment: Time duration was determined from onset of the action till no response after (i.v.) administration of 1 mg/kg in anesthetized, ganglion blocked, A II- infused rat; format: functional; conditions: route intravenous
Method in brief: (§1)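 Male Sprague-Dawley rats (300–400 g) were anesthetized with urethane (1.25 g/kg im) and ganglion-blocked with pentolinium (0.1 mg/kg/min), with carotid BP recorded at 37 °C. After three reproducible A II challenges (100 ng/kg iv, every 10 min), compound was given iv 5 min before the next challenge. Challenges continued until the response returned near basal, with one dose per animal. Vehicle was 1% DMSO/stoichiometric NaOH or 0.5% methocel.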

[4] = molecular target: T2, Angiotensin II receptor (Rattus norvegicus) (UniProt P29089+P25095+P35351); experiment: Effect on pressure response to angiotensin II receptor (AII) after (i.v.) administration of 1 mg/kg in anesthetized, ganglion blocked, A II- infused rat was determined in vivo; format: functional, organism-based; design: dose 1 mg/kg; conditions: at 1 mg/kg; method in brief: as §1
T2 sequence (P35351 whole entry, looked up, one chain of several, the tested form may be a part): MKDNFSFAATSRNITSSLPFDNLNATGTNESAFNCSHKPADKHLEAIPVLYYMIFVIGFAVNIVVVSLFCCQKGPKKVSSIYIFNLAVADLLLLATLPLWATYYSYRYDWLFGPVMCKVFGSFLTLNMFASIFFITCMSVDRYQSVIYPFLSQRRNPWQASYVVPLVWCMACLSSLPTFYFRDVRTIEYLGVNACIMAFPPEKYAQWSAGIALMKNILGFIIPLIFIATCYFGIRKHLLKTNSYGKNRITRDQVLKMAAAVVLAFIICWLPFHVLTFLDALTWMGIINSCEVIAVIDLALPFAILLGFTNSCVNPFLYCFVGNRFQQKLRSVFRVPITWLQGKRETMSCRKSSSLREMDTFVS

[5] = molecular target: T2, Angiotensin II receptor (Rattus norvegicus); experiment: Effect on pressure response to angiotensin II receptor (AII) after […] administration of 1 mg/kg in anesthetized, ganglion blocked, A II- infused rat was determined in vivo; format: functional, organism-based; design: dose 1 mg/kg
Method in brief: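 Compound was given intraduodenally, one dose per animal, in 1% DMSO/stoichiometric NaOH or 0.5% methocel. Inhibition was read 30 min after dosing; the 1 mg/kg duration is the time from onset until inhibition was no longer significant.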

[6] = molecular target: T2, Angiotensin II receptor (Rattus norvegicus); experiment: Effect on pressure response to angiotensin II receptor (AII) after (i.v.) administration of 1 mg/kg in anesthetized, ganglion blocked, AII-infused rat in vivo; format: functional, organism-based; design: dose 1 mg/kg
Method in brief: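 After three reproducible A II challenges (100 ng/kg iv, every 10 min), compound was given iv 5 min before the next challenge. Challenges continued until the response returned near basal, with one dose per animal. Vehicle was 1% DMSO/stoichiometric NaOH or 0.5% methocel.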

[7] = tested on: Rattus norvegicus; experiment: Time duration was determined from onset of the action till no response after […] administration of 1 mg/kg in anesthetized, ganglion blocked, A II- infused rat; format: functional
[8] = tested on: Rattus norvegicus; experiment: Time from onset of the action at a dose of 1 mg/kg until significant inhibition of pressure response is no longer observed in anesthetized, ganglion blocked, A II- infused rat after […] administration; format: functional
[9] = tested on: Rattus norvegicus; experiment: ime duration was determined from onset of the action till no response after […] in anesthetized, ganglion blocked, A II- infused rat; format: functional

Row | SMILES | Ki [1] | Ki [2] | inhibition [4] | ED50 [5] | ED50 [6] | Duration [3] | Duration [7] | Duration [8] | Duration [9]
1 | CCCCc1nc(C)n(Cc2ccccc2C(=O)O)c(=O)c1Cc1ccc(-c2ccccc2C(=O)O)cc1 | 0.401 µM | > 4 µM | 46% |  |  | 15 min |  |  | 
2 | CCCCc1nc(C)n(Cc2sccc2C(=O)O)c(=O)c1Cc1ccc(-c2ccccc2C(=O)O)cc1 | 0.181 µM | > 4 µM | 33% |  |  | 15 min |  |  | 
3 | CCCCc1nc(C)cc(=O)n1Cc1ccc(-c2ccccc2C(=O)O)cc1 | 0.263 µM | > 4 µM | 34% |  |  | 15 min |  |  | 
4 | CCCCc1ncnc(O)c1Cc1ccc(-c2ccccc2C(=O)O)cc1 | 0.148 µM | > 4 µM | 50% |  |  | 35 min |  |  | 
5 | CCCCc1ncn(Cc2ccccc2)c(=O)c1Cc1ccc(-c2ccccc2C(=O)O)cc1 | 0.04 µM | > 4 µM | 39% |  |  | 25 min |  |  | 
6 | CCCCc1nc(C)n(Cc2occc2C(=O)OC)c(=O)c1Cc1ccc(-c2ccccc2-c2nn[nH]n2)cc1 | 0.00058 µM |  |  | 1.44 mg/kg | 0.3 mg/kg | 65 min | >120 min |  | 
7 | CCCCc1nccc(=O)n1Cc1ccc(-c2ccccc2C(=O)O)cc1 | 1.097 µM | > 4 µM | 42% |  |  | 35 min |  |  | 
8 | CCCCc1ncn(Cc2ccc(C(=O)O)cc2)c(=O)c1Cc1ccc(-c2ccccc2C(=O)O)cc1 |  | > 4 µM | 46% |  |  | 25 min |  |  | 
9 | CCCCc1nc(C)n(Cc2ccsc2C(=O)OC)c(=O)c1Cc1ccc(-c2ccccc2-c2nn[nH]n2)cc1 | 0.0021 µM | > 4 µM |  | 2.67 mg/kg | 0.54 mg/kg | 65 min | >120 min |  | 
10 | CCCCc1nc(C)n(Cc2sccc2C(=O)OC)c(=O)c1Cc1ccc(-c2ccccc2-c2nnn[nH]2)cc1 |  | > 4 µM |  |  |  | 65 min | >120 min |  | 
11 | CCCCc1nc(C)n(Cc2ccccc2)c(=O)c1Cc1ccc(-c2ccccc2-c2nnn[nH]2)cc1 |  | > 4 µM |  |  |  |  |  |  | 
12 | CCCCc1ncn(Cc2ccccc2C(=O)O)c(=O)c1Cc1ccc(-c2ccccc2C(=O)O)cc1 | 0.379 µM | > 4 µM | 43% |  |  | 25 min |  |  | 
13 | CCCCc1nc(C)n(Cc2occc2C(=O)O)c(=O)c1Cc1ccc(-c2ccccc2C(=O)O)cc1 | 0.264 µM | > 4 µM |  |  | 0.85 mg/kg | 25 min |  |  | 
14 | CCCCc1nc(C)nc(O)c1Cc1ccc(-c2ccccc2C(=O)O)cc1 | 0.113 µM | > 4 µM | 53% |  |  | 35 min |  |  | 
15 | CCCCc1nc(Cl)c(CO)n1Cc1ccc(-c2ccccc2C(=O)O)cc1 |  |  | 48% |  |  | 25 min |  |  | 
16 | CCCCc1nc(C)n(Cc2sccc2C(=O)O)c(=O)c1Cc1ccc(-c2ccccc2-c2nn[nH]n2)cc1 | 0.014 µM |  |  | 7.24 mg/kg | 0.45 mg/kg | 55 min |  |  | >120 min
17 | CCCCc1nc(Cl)c(CO)n1Cc1ccc(-c2ccccc2-c2nnn[nH]2)cc1 [LOSARTAN] |  |  |  | 3.7 mg/kg | 0.32 mg/kg | 55 min | 120 min |  | 

Continued, in another order:

Row | Ki [1] | Ki [2] | inhibition [4] | ED50 [5] | ED50 [6] | SMILES | Duration [3] | Duration [7] | Duration [8] | Duration [9]
18 | 0.016 µM | > 4 µM |  | 14.5 mg/kg | 0.43 mg/kg | CCCCc1nc(C)n(Cc2occc2C(=O)O)c(=O)c1Cc1ccc(-c2ccccc2-c2nn[nH]n2)cc1 | 45 min | 75 min |  | 
19 |  | > 4 µM |  |  |  | CCCCc1nc(C)n(Cc2cccs2)c(=O)c1Cc1ccc(-c2ccccc2-c2nnn[nH]2)cc1 | 55 min | 60 min |  | 
20 | 0.003 µM |  |  | > 10 mg/kg | 1.07 mg/kg | CCCCc1nc(C)n(Cc2ccccc2)c(=O)c1Cc1ccc(-c2ccccc2-c2nn[nH]n2)cc1 | 45 min | 60 min |  | 
21 | 0.06 µM | > 4 µM | 23% |  |  | CCCCc1ncn(Cc2cccs2)c(=O)c1Cc1ccc(-c2ccccc2C(=O)O)cc1 | 15 min |  |  | 
22 |  | > 4 µM |  |  |  | CCCCc1nc(C)n(Cc2sccc2C(=O)O)c(=O)c1Cc1ccc(-c2ccccc2-c2nnn[nH]2)cc1 |  |  |  | 
23 | 0.018 µM | > 4 µM |  | 4.2 mg/kg | 0.31 mg/kg | CCCCc1nc(C)n(Cc2ccccc2C(=O)O)c(=O)c1Cc1ccc(-c2ccccc2-c2nn[nH]n2)cc1 | 65 min |  | >120 min | 
24 |  | > 4 µM |  |  |  | CCCCc1nc(C)n(Cc2occc2C(=O)OC)c(=O)c1Cc1ccc(-c2ccccc2-c2nnn[nH]2)cc1 |  |  |  | 
25 |  | > 4 µM |  |  |  | CCCCc1nc(C)[nH]c(=O)c1Cc1ccc(-c2ccccc2-c2nnn[nH]2)cc1 |  |  |  | 
26 | 0.003 µM |  | 87% |  |  | CCCCc1nc(C)nc(O)c1Cc1ccc(-c2ccccc2-c2nn[nH]n2)cc1 | 55 min |  |  | 
